# Read-outs that look alike come from different tables or passages of the source.
# Experiments:
# [1] = system: Japanese participants with T1DM; test: Ketogenesis markers; format: in vivo, human; conditions: after 4 weeks of treatment
# Outline: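 Serum β-hydroxybutyrate was sampled on Days −1, 1, 7 and 8 and measured by a contract laboratory. The change from baseline in AUC0–24h was calculated on Day 7. Day-28 levels were measured among the laboratory safety parameters and summarised descriptively.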
# [2] = system: Japanese participants with T1DM; test: 24-hour urinary glucose excretion; format: in vivo, human; conditions: for placebo-corrected adjusted mean (95% CI) change from baseline in 24-hour UGE: Day 7
# Outline: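 Japanese adults with T1DM on multiple daily insulin injections, after a 2-week placebo run-in, were randomized 1:1:1:1 to oral test compound 2.5, 10 or 25 mg or placebo once each morning for 4 weeks. All urine was collected over 24 h at baseline and Days 1, 7 and 28. Day-7 change was analysed by ANCOVA (baseline covariate) with LOCF.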
# [3] = system: Japanese participants with T1DM; test: Laboratory safety parameters; format: in vivo, human; conditions: empagliflozin groups, Day 28
# Outline: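 Blood and urine were collected on Days 1, 7 and 28 of once-daily oral dosing with test compound or placebo. They were measured centrally and summarised descriptively in the treated set.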
# [4] = system: Japanese participants with T1DM; test: Continuous glucose monitoring; format: in vivo, human; conditions: within Week 4, CGM
# Outline: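 A blinded professional CGM device was worn from Day −6 to Day 28 during once-daily oral test compound or placebo. Glucose exposure was taken as mean daily glucose AUC. Variability was taken as glucose interquartile range, plus % time at ≤70, >70 to ≤180 and >180 mg/dL. Week-4 changes from baseline are adjusted means.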
# [5] = system: Japanese participants with T1DM; test: Adverse events and hypoglycaemic episodes during 4-week double-blind treatment; format: in vivo, human; conditions: 4 weeks
# Outline: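 In a double-blind, 4-week study, participants took test compound 2.5, 10 or 25 mg or placebo orally once daily. Adverse events were coded in MedDRA 19.1. Hypoglycaemic events were based on scheduled blood glucose tests and/or CGM. Special-interest events included genital and urinary infections and volume depletion. Severe hypoglycaemia and DKA were adjudicated externally. Results were summarised descriptively in all treated participants.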
# [6] = system: Japanese participants with T1DM; test: HbA1c and fasting plasma glucose; format: in vivo, human; conditions: Day 28
# Outline: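 During 4 weeks of once-daily oral test compound or placebo, blood was drawn for HbA1c on Days 1 and 28. FPG was sampled on Days −1, 1, 2, 7, 8, 14, 21, 28 and 29. Samples were assayed at a central laboratory. Changes from baseline were analysed by ANCOVA (treatment fixed, baseline covariate).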
# [7] = system: Japanese participants with T2DM; conditions: 10 mg, Day 28, Japanese T2DM; cited from earlier work
# [8] = Pharmacokinetics of empagliflozin in plasma; format: in vivo, human
# Outline: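 Blood and urine were sampled on Days 1 and 28 of 4-week once-daily oral dosing (2.5, 10, 25 mg). Concentrations were measured by validated LC-MS/MS. Steady state was judged from troughs on Days 2, 7, 14, 21, 27, 28 and 29. Cmax, AUC and t1/2,ss were derived non-compartmentally. Timepoint statistics required ≥2/3 of values within the validated range.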
# [9] = system: participants with T2DM with established cardiovascular disease; conditions: cited from earlier work
# [10] = system: Japanese participants with T1DM; test: Weekly recorded insulin dose; format: in vivo, human; conditions: for recorded insulin dose adjusted mean difference vs placebo (95% CI): Week 4; for % of adjusted mean change from baseline in recorded insulin dose (reduction from baseline): within Week 4
# Outline: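 Participants recorded basal and bolus insulin doses in a diary. Weekly totals were compiled during 4 weeks of once-daily oral test compound or placebo. At randomization, HbA1c 7.5–<8% prompted a 10% cut in daily insulin; otherwise dosing was at investigator discretion. Changes were analysed by ANCOVA with baseline covariate.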
# [11] = Body weight; format: in vivo, human; conditions: Day 28
# Outline: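 T1DM participants on multiple daily insulin injections took oral test compound or placebo once daily for 4 weeks. Body weight was measured on Day 28. Change from baseline was analysed by ANCOVA, with treatment as a fixed effect and baseline as a linear covariate.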
# [12] = system: participants with T1DM; conditions: 24 weeks, cited from earlier work
smiles,measurement,setting,value
OC[C@H]1O[C@@H](c2ccc(Cl)c(Cc3ccc(O[C@H]4CCOC4)cc3)c2)[C@H](O)[C@@H](O)[C@@H]1O [empagliflozin],highest individual serum BHB level,[1],approximately 0.8 mmol/L
same,mean serum BHB levels,[1]; all doses,< 0.5 mmol/L
same,placebo-corrected adjusted mean (95% CI) change from baseline in 24-hour UGE,[2]; 2.5 mg once daily,"65.10 [43.29, 86.90] g/24 h"
same,adjusted effect on UGE,"[2]; 2.5 mg, Day 28, Japanese T1DM",91.0 g/24 h
same,placebo-corrected adjusted mean (95% CI) change from baseline in 24-hour UGE,[2]; 10 mg once daily,"81.19 [58.80, 103.58] g/24 h"
same,placebo-corrected adjusted mean (95% CI) change from baseline in 24-hour UGE,[2]; 25 mg once daily,"98.11 [75.91, 120.31] g/24 h"
same,changes from baseline in laboratory safety parameters (overall),[3],no significant changes from baseline
same,IQR of glucose adjusted mean difference vs placebo (95% CI),[4]; 2.5 mg,-23.08 mg/dL
same,MDAUC of glucose adjusted mean difference vs placebo (95% CI),[4]; 2.5 mg,-558 mg·h/dL
same,IQR of glucose adjusted mean difference vs placebo (95% CI),[4]; 10 mg,-13.08 mg/dL
same,MDAUC of glucose adjusted mean difference vs placebo (95% CI),[4]; 10 mg,-338 mg·h/dL
same,IQR of glucose adjusted mean difference vs placebo (95% CI),[4]; 25 mg,-22.09 mg/dL
same,MDAUC of glucose adjusted mean difference vs placebo (95% CI),[4]; 25 mg,-514 mg·h/dL
same,"Asymptomatic hypoglycaemia with PG ≤70 mg/dL, rate",[5]; 2.5 mg,5.1 episodes per 30 days per participant
same,"Asymptomatic hypoglycaemia with PG ≤70 mg/dL, total number of episodes",[5]; 2.5 mg,62 episodes
same,Death,[5]; 2.5 mg,0 (0) % (n) of participants
same,Decreased renal function,[5]; 2.5 mg,0 (0) % (n) of participants
same,Events consistent with UTI,[5]; 2.5 mg,0 (0) % (n) of participants
same,Events consistent with genital infection,[5]; 2.5 mg,7.7 (1) % (n) of participants
same,Events consistent with volume depletion,[5]; 2.5 mg,0 (0) % (n) of participants
same,Hepatic injury,[5]; 2.5 mg,0 (0) % (n) of participants
same,Hypoglycaemia (AE),[5]; 2.5 mg,92.3 (12) % (n) of participants
same,"Hypoglycaemia requiring assistance, rate",[5]; 2.5 mg,0 (0) episodes per 30 days per participant
same,"Hypoglycaemia requiring assistance, total number of episodes",[5]; 2.5 mg,0 (0) episodes
same,Ketoacidosis,[5]; 2.5 mg,0 (0) % (n) of participants
same,"Symptomatic hypoglycaemia with PG <54 mg/dL, rate",[5]; 2.5 mg,1.5 episodes per 30 days per participant
same,"Symptomatic hypoglycaemia with PG <54 mg/dL, total number of episodes",[5]; 2.5 mg,18 episodes
same,"Symptomatic hypoglycaemia with PG ≥54 and ≤70 mg/dL, rate",[5]; 2.5 mg,1.8 episodes per 30 days per participant
same,"Symptomatic hypoglycaemia with PG ≥54 and ≤70 mg/dL, total number of episodes",[5]; 2.5 mg,22 episodes
same,participants with genital infection (vulvovaginal candidiasis of mild intensity),[5]; 2.5 mg,1 participants
same,≥1 AE,[5]; 2.5 mg,92.3 (12) % (n) of participants
same,≥1 AE leading to discontinuation,[5]; 2.5 mg,0 (0) % (n) of participants
same,≥1 Drug-related AE,[5]; 2.5 mg,84.6 (11) % (n) of participants
same,≥1 Serious AE,[5]; 2.5 mg,0 (0) % (n) of participants
same,≥1 Severe AE,[5]; 2.5 mg,0 (0) % (n) of participants
same,"Asymptomatic hypoglycaemia with PG ≤70 mg/dL, rate",[5]; 10 mg,6.7 episodes per 30 days per participant
same,"Asymptomatic hypoglycaemia with PG ≤70 mg/dL, total number of episodes",[5]; 10 mg,78 episodes
same,Death,[5]; 10 mg,0 (0) % (n) of participants
same,Decreased renal function,[5]; 10 mg,0 (0) % (n) of participants
same,Events consistent with UTI,[5]; 10 mg,0 (0) % (n) of participants
same,Events consistent with genital infection,[5]; 10 mg,0 (0) % (n) of participants
same,Events consistent with volume depletion,[5]; 10 mg,0 (0) % (n) of participants
same,Hepatic injury,[5]; 10 mg,0 (0) % (n) of participants
same,Hypoglycaemia (AE),[5]; 10 mg,100 (12) % (n) of participants
same,"Hypoglycaemia requiring assistance, rate",[5]; 10 mg,0 (0) episodes per 30 days per participant
same,"Hypoglycaemia requiring assistance, total number of episodes",[5]; 10 mg,0 (0) episodes
same,Ketoacidosis,[5]; 10 mg,0 (0) % (n) of participants
same,"Symptomatic hypoglycaemia with PG <54 mg/dL, rate",[5]; 10 mg,2.7 episodes per 30 days per participant
same,"Symptomatic hypoglycaemia with PG <54 mg/dL, total number of episodes",[5]; 10 mg,31 episodes
same,"Symptomatic hypoglycaemia with PG ≥54 and ≤70 mg/dL, rate",[5]; 10 mg,3.9 episodes per 30 days per participant
same,"Symptomatic hypoglycaemia with PG ≥54 and ≤70 mg/dL, total number of episodes",[5]; 10 mg,45 episodes
same,≥1 AE,[5]; 10 mg,100 (12) % (n) of participants
same,≥1 AE leading to discontinuation,[5]; 10 mg,0 (0) % (n) of participants
same,≥1 Drug-related AE,[5]; 10 mg,100 (12) % (n) of participants
same,≥1 Serious AE,[5]; 10 mg,0 (0) % (n) of participants
same,≥1 Severe AE,[5]; 10 mg,0 (0) % (n) of participants
same,"Asymptomatic hypoglycaemia with PG ≤70 mg/dL, total number of episodes",[5]; 25 mg,140 episodes
same,Death,[5]; 25 mg,0 (0) % (n) of participants
same,Decreased renal function,[5]; 25 mg,0 (0) % (n) of participants
same,Events consistent with UTI,[5]; 25 mg,0 (0) % (n) of participants
same,Events consistent with genital infection,[5]; 25 mg,8.3 (1) % (n) of participants
same,Events consistent with volume depletion,[5]; 25 mg,0 (0) % (n) of participants
same,Hepatic injury,[5]; 25 mg,0 (0) % (n) of participants
same,Hypoglycaemia (AE),[5]; 25 mg,100 (12) % (n) of participants
same,"Hypoglycaemia requiring assistance, rate",[5]; 25 mg,0 (0) episodes per 30 days per participant
same,"Hypoglycaemia requiring assistance, total number of episodes",[5]; 25 mg,0 (0) episodes
same,Ketoacidosis,[5]; 25 mg,0 (0) % (n) of participants
same,"Symptomatic hypoglycaemia with PG <54 mg/dL, rate",[5]; 25 mg,1.8 episodes per 30 days per participant
same,"Symptomatic hypoglycaemia with PG <54 mg/dL, total number of episodes",[5]; 25 mg,21 episodes
same,"Symptomatic hypoglycaemia with PG ≥54 and ≤70 mg/dL, rate",[5]; 25 mg,1.0 episodes per 30 days per participant
same,"Symptomatic hypoglycaemia with PG ≥54 and ≤70 mg/dL, total number of episodes",[5]; 25 mg,12 episodes
same,participants with genital infection (vulvovaginal candidiasis of mild intensity),[5]; 25 mg,1 participants
same,≥1 AE,[5]; 25 mg,100 (12) % (n) of participants
same,≥1 AE leading to discontinuation,[5]; 25 mg,0 (0) % (n) of participants
same,≥1 Drug-related AE,[5]; 25 mg,91.7 (11) % (n) of participants
same,≥1 Serious AE,[5]; 25 mg,0 (0) % (n) of participants
same,≥1 Severe AE,[5]; 25 mg,0 (0) % (n) of participants
same,DKA events (investigator-reported or adjudicated),[5]; all doses,No events meeting the criteria for DKA were reported
same,tolerability,"[5]; all three doses (2.5, 10, 25 mg)",generally well tolerated
same,FPG adjusted mean difference vs placebo (95% CI),[6]; 2.5 mg,-14.27 mg/dL
same,HbA1c adjusted mean difference vs placebo (95% CI),[6]; 2.5 mg,−0.20%
same,FPG adjusted mean difference vs placebo (95% CI),[6]; 10 mg,-43.63 mg/dL
same,HbA1c adjusted mean difference vs placebo (95% CI),[6]; 10 mg,−0.35%
same,FPG adjusted mean difference vs placebo (95% CI),[6]; 25 mg,-59.57 mg/dL
same,HbA1c adjusted mean difference vs placebo (95% CI),[6]; 25 mg,−0.20%
same,adjusted effect on UGE,[7],80.9 g/24 h
same,exposure (AUC and Cmax) versus dose,[8]; after a single dose and at steady state,increased proportionally with dose
same,Tmax,"[8]; human, plasma, po",~1.5 h
same,time to steady state,"[8]; once daily oral dosing, trough concentrations",≤ 7 days
same,time to peak plasma level after dosing,"[8]; single and multiple oral doses, 2.5-25 mg",1.5 h
same,reduction of incident or worsening nephropathy,[9],39%
same,reduction of risk of cardiovascular death,[9],38%
same,recorded insulin dose adjusted mean difference vs placebo (95% CI),[10]; 2.5 mg,−0.08 U/kg
same,% of adjusted mean change from baseline in recorded insulin dose (reduction from baseline),[10]; 2.5 mg,−20.5%
same,recorded insulin dose adjusted mean difference vs placebo (95% CI),[10]; 10 mg,−0.10 U/kg
same,% of adjusted mean change from baseline in recorded insulin dose (reduction from baseline),[10]; 10 mg,−23.3%
same,recorded insulin dose adjusted mean difference vs placebo (95% CI),[10]; 25 mg,−0.09 U/kg
same,% of adjusted mean change from baseline in recorded insulin dose (reduction from baseline),[10]; 25 mg,−24.2%
same,body weight adjusted mean difference vs placebo (95% CI),[11]; 2.5 mg,-1.37 kg
same,body weight adjusted mean difference vs placebo (95% CI),[11]; 10 mg,-1.47 kg
same,body weight adjusted mean difference vs placebo (95% CI),[11]; 25 mg,-1.70 kg
CCOc1ccc(Cc2cc([C@@H]3O[C@H](CO)[C@@H](O)[C@H](O)[C@H]3O)ccc2Cl)cc1 [dapagliflozin],"DKA events, certain",[12]; 5 mg,4 [1%] participants [%]
same,"DKA events, potential",[12]; 5 mg,16 [6%] participants [%]
same,"DKA events, certain",[12]; 10 mg,5 [2%] participants [%]
same,"DKA events, potential",[12]; 10 mg,19 [6%] participants [%]

# From publication PMC6099358 (Diabetes, Obesity & Metabolism, 2018)
